Compounds with a hit are over-represented: about 2.5% of the library has one in this group of screens.
UHRF1 MBD2 ctr: UHRF1 methylated DNA binding inhibitors, primary screen, counter-screen for MBD2 inhibitor project, biochemical, TR-FRET, human UHRF1, single concentration | 370,000 tested, 0.75% active | inhibition, % at 4.4 µM | E3 ubiquitin-protein ligase UHRF1 (Homo sapiens), Q96T88 | UHRF1 binding to methylated oligo; in the data active = inhibition above about 21%;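 note: UHRF1 SRA domain binding a hemimethylated CpG hairpin DNA probe; 0% = median of test compound wells and 100% = reference inhibitor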
Target sequence (Q96T88 whole entry, looked up, the tested form may be a part): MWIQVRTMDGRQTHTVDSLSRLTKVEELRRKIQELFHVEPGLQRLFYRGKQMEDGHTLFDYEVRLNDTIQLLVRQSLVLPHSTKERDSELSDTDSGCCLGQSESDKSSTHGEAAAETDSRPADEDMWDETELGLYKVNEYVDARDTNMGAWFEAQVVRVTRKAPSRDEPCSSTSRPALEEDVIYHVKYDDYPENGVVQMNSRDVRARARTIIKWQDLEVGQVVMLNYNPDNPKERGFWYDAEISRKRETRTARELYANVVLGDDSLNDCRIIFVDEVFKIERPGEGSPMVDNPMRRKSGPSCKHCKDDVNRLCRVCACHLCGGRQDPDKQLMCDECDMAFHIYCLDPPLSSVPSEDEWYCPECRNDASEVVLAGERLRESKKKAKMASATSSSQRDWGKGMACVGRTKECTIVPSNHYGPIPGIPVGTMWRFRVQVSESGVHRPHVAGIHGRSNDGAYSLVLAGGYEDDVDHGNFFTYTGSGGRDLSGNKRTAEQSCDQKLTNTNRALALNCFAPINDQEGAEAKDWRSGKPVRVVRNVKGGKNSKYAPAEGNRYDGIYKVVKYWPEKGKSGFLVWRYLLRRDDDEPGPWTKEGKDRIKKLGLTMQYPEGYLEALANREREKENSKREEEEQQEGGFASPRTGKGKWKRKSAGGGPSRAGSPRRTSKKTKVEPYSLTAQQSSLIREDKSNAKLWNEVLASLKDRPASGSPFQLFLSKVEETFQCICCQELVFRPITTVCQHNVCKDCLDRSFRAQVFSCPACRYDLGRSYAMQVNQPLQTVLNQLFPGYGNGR
SUMO1-SIM PPI: modulators of SUMO1 protein-protein interactions, primary screen, biochemical, uHTS. SUMO1 binding to a labelled peptide, TR-FRET, 1 h. inhibition, % at 20 µM. 360,000 tested, 0.33% active. AID 602429, 2012; in the data active = inhibition above about 37%
MBD2 inh: inhibitors of MBD2 binding to methylated DNA, primary screen, biochemical, TR-FRET, DNA-binding domain, human; MBD2 binding to methylated oligonucleotide; inhibition, % at 4.4 µM; 370,000 tested, 0.31% active; in the data active = inhibition above about 13%
HCV NS3 hel inh: inhibitors of HCV NS3 helicase, primary screen, biochemical, Cy5 molecular beacon fluorescence; Hepatitis C virus NS3 helicase; NS3 helicase DNA unwinding; inhibition, % at 10.9 µM; 290,000 tested, 0.56% active; AID 1800, 2009;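 active = inhibition above the mean of all tested compounds plus 3 SD, set per campaign, cut at about 35% in these data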;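 note: 0% = DMSO wells and 100% = thioflavine S control wells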
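Compound dosing – single dose, 10.9 µM nominal final, DMSO 0.8% final · System – NS3 helicase fragment of HCV · Buffer or medium – MOPS pH 6.5, MgCl2, DTT, Tween20, BSA · Signal – Cy5 beacon fluorescence read at start and 1 h · Also added – annealed dual-labelled DNA beacon duplex, ATP-started · Schedule – 1 h at 25 °C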
DSG3 Ab inh: inhibitors of pemphigus antibody binding to DSG3, primary screen, biochemical, bead-based, flow cytometry, scFv-GFP. 310,000 tested, 0.48% active. binding (percent of control), % at 10 µM. AID 588358, 2011. Desmoglein-3 (Homo sapiens), P32926. DSG3-coupled beads, scFv-anti-DSG3-GFP binding; stronger effect = lower value;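 active = binding more than 3 SD below its plate's average and above zero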;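 note: hits lower antibody fragment binding to DSG3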
DNMT1 inh: human DNMT1 methyltransferase inhibitors, primary screen, biochemical, molecular beacon, fluorescence, HinP1I cleavage, uHTS; 360,000 tested, 0.83% active; AID 588458, 2011; DNA (cytosine-5)-methyltransferase 1 (Homo sapiens), P26358; inhibition (reported as % activation of signal), % at 10 µM; in the data active = inhibition above about 50%
* marks the source's active call; other numbers are inactive results; nt = no result given.

SMILES	UHRF1 MBD2 ctr	SUMO1-SIM PPI	MBD2 inh	HCV NS3 hel inh	DSG3 Ab inh	DNMT1 inh
COc1ccc(CCNCC2C(Oc3ccc(Cl)cc3)C(=O)N2c2ccccc2C)cc1OC (stereo not given)	23.4*	1.2	9.6	-63.5	104.3	-2.1
CCN(CC)CCCNC(=O)c1cc2c(-c3cccc(OC)c3)nn(C)c2s1	8.7	-10.6	-0.5	-43.0	91.2	5.2
CC1CCN(S(=O)(=O)c2cccc(C(=O)NNC(=O)c3ccco3)c2)CC1	29.6*	6.9	5.4	3.6	96.8	4.0
COC(=O)C1CCN(c2cc(=O)n(C3CCCCC3)c(=O)[nH]2)CC1	-2.5	-0.8	-2.3	3.8	94.5	-3.6
O=C(CSc1nnc(Cn2c(=O)sc3ccccc32)n1CCc1ccccc1)N1CCCC1	1.3	0.2	1.6	5.6	112.8	-1.1
COCC(C)n1c(C)cc(C(=O)COC(=O)CCc2nc3ccccc3c(=O)[nH]2)c1C (stereo not given)	26.0*	-1.9	1.1	-6.0	123.5	1.7
CCSc1ccccc1-c1nc(-c2ccncc2)no1	-2.4	-0.2	-1.5	0.1	70.2*	1.3
COC(=O)c1ccccc1NC1=C/C(=N\S(=O)(=O)c2cccs2)c2ccccc2C1=O	-4.4	-1.7	-7.0	16.7	84.8	45.1
CCOC(=O)c1cc(CC)sc1NC(=O)c1ccc(N2C(=O)CCC2=O)cc1	2.0	-12.2	-1.4	4.2	78.7*	-4.7
CCOc1ccc2ccccc2c1CNCCc1ccc(S(N)(=O)=O)cc1	45.1*	-8.0	-3.7	-16.9	95.7	-1.9
Cc1ccc(NC(=O)COC(=O)c2ccc3ncsc3c2)c(C)c1	21.6*	3.0	0.3	nt	107.0	2.9
COc1ccc2c(c1)OC[C@H]1[C@@H]2N2C(=O)[C@@H](C)NC(=O)[C@@]2(C)[C@H]1c1ccccc1	-0.3	7.6	-0.3	nt	98.2	2.9
COc1ccc(O)c(/C=N/NC(=S)Nc2cccc(S(=O)(=O)N(C)C)c2)c1	-11.6	6.4	-1.1	11.0	98.5	-12.5
O=[N+]([O-])c1ccccc1S(=O)(=O)N1CCSCC1	66.0*	-4.8	0.7	nt	nt	2.6
O=C(Cn1cc(COC(=O)c2c3ccccc3cc3ccccc23)nn1)c1ccc(O)cc1	20.1	nt	9.9	nt	nt	nt
CCN(C[C@H]1N[C@@](C)(C(=O)OC)[C@H]2C(=O)N(C)C(=O)[C@@H]12)S(=O)(=O)c1ccc(C(F)(F)F)cc1	21.6*	3.0	5.3	nt	97.2	9.1
COc1ccc(C(=O)Nc2nnc(CC(=O)N/N=C/c3ccc(O)cc3O)s2)cc1	5.9	78.6*	4.2	-6.0	104.2	23.2
COc1ccccc1CNC(=O)c1ccc(-c2ccccc2)cc1	26.2*	-1.5	4.5	6.9	84.4	-4.9
O=C(Nc1ccc2c(c1)C(=O)NC2=O)c1cccc(C(F)(F)F)c1	20.8*	8.6	7.3	25.1	101.1	25.7
Nc1cc(-c2ccccc2)nn1S(=O)(=O)c1ccc(F)cc1	-1.4	3.8	-1.7	-15.5	102.2	-5.7
COc1cccc(C(=O)Nc2ccccc2-c2ccccc2)c1	21.9*	1.3	8.2	nt	99.1	3.9
CCCCn1nc(CC(=O)O)c2ccccc2c1=O	5.7	-0.1	6.2	-2.3	95.5	9.0
O=C(NCc1ccco1)c1ccc(N2CCOCC2)c([N+](=O)[O-])c1	-0.7	-15.8	-8.1	3.8	105.2	4.4
O=C(Nc1cc([N+](=O)[O-])ccc1N1CCOCC1)c1cccs1	-0.6	-9.8	-0.9	-5.6	105.4	2.4
N#Cc1cc(Sc2ccccn2)c([N+](=O)[O-])cc1C#N	-5.3	-0.6	1.2	28.5	113.3	-2.3
Cc1ccc(C(=O)NCc2ccc3c(c2)OCO3)cc1	14.1	1.4	4.2	-3.3	119.6	1.7
